{
  "source": "ChEMBL document CHEMBL4619779",
  "about": "“Tideglusib and Its Analogues As Inhibitors of Staphylococcus aureus SrtA” (J Med Chem, 2020)",
  "key": {"[1]": {"tested_on": "Sortase A (Staphylococcus aureus), Q9S446 [UNDEFINED MUTATION]", "assay": "Inhibition of SrtA delta N24 mutant in Staphylococcus aureus subsp. aureus str. Newman reduction in abundance of anchored SpA by FITC-labeled human IgG fluorescence based assay", "how_it_was_run": "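Newman wild type and ΔsrtA were diluted 1:1000 in TSB and grown at 37 °C with inhibitor until A600 reached 1.0. Cells were PBS-washed, labelled with FITC-human IgG for 30 min at rt, and washed again before fluorescence was read. Triplicate wells, three independent experiments, unpaired two-tailed t-test.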"}, "[2]": {"tested_on": "Staphylococcus aureus", "assay": "Antibacterial activity against Staphylococcus aureus subsp. aureus USA300 infected in BALB/c mouse model of systemic infection assessed as prolongation of time to death at 40 mg/kg/day, ip for 10 days", "assay_type": "functional, organism-based", "how_it_was_run": "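BALB/c females, 6 weeks old, n = 10. USA300 grown 3 hr at 37 °C from a 1:1,000 dilution of overnight culture, washed, suspended in PBS. Compound suspended in ddH2O with 4% Tween 80 and 4% DMSO, given i.p. at 40 mg/kg every 24 hr; saline placebo. Mice challenged periorbitally 4 hr after the first dose. Survival followed over 10 days.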"}, "[3]": {"tested_on": "Sortase A (Staphylococcus aureus), Q9S446 [UNDEFINED MUTATION]", "assay": "Inhibition of Staphylococcus aureus SrtA delta N24 mutant expressed in Escherichia coli BL21 (DE3) using Abz-LPATG-Dnp substrate incubated for 20 mins in presence of 0.01% v/v Triton X-100 by FRET-based assay"}, "[4]": {"tested_on": "Staphylococcus aureus", "assay": "Antibacterial activity against Staphylococcus aureus subsp. aureus str. Newman assessed as reduction in bacterial growth at 200 uM incubated for 24 hrs", "assay_type": "functional, organism-based", "how_it_was_run": "(§1)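 Overnight culture diluted 1:1000 in TSB, grown to A600 0.6-0.8, then diluted 1:400 in TSB. Aliquots incubated with the compound at a range of concentrations. A600 read every 1 hr for 24 hr to build growth curves. Technical triplicates per point; three independent experiments.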"}, "[5]": {"tested_on": "Sortase A (Staphylococcus aureus), Q9S446 [UNDEFINED MUTATION]", "assay": "Time dependent inhibition of Staphylococcus aureus SrtA delta N24 mutant expressed in Escherichia coli BL21 (DE3) assessed as reduction in IsdA (64 to 323 residues) transpeptidation by SDS-PAGE analysis"}, "[6]": {"tested_on": "Sortase A (Staphylococcus aureus), Q9S446 [UNDEFINED MUTATION]", "assay": "Effect on structural folding of Staphylococcus aureus SrtA delta N24 mutant expressed in Escherichia coli BL21 (DE3 assessed as induction of gross structural perturbations by CD spectroscopy", "how_it_was_run": "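SrtAΔN24 at 10 µM was incubated with compound dissolved in methanol, and CD spectra were recorded. Two independent experiments.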"}, "[7]": {"tested_on": "Staphylococcus aureus", "assay": "Antibacterial activity against Staphylococcus aureus subsp. aureus USA300 infected in BALB/c mouse model of systemic infection assessed as mouse survival at 40 mg/kg/day, ip for 10 days", "assay_type": "functional", "conditions": "240 h", "how_it_was_run": "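BALB/c females, 6 weeks old, n = 10. Drug suspended in ddH2O with 4% Tween 80 and 4% DMSO, given i.p. at 40 mg/kg every 24 hr. Saline was the placebo. Challenge by periorbital injection of USA300 4 hr after the first dose, about 1 × 10^8 CFU (lethal). Survival was followed for 10 days.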"}, "[8]": {"tested_on": "Staphylococcus aureus", "assay": "Antibiofilm activity against Staphylococcus aureus subsp. aureus str. Newman assessed as reduction in biofilm biomass at 25 to 100 uM incubated for 18 hrs by Crystal violet staining assay", "assay_type": "functional, organism-based", "how_it_was_run": "(§2)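 Overnight culture diluted 1:100 in TSB, plated in quadruplicate with inhibitor, and held static at 37 °C for 18 hr. Wells rinsed with PBS, and the dried, fixed biofilm stained with 0.1% crystal violet for 15 min. Stain dissolved in 30% acetic acid and absorbance read at 595 nm. Three independent experiments.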"}, "[9]": {"target": "T1, Sortase A (Staphylococcus aureus, UniProt Q9S446, DELTAN24)", "assay": "Inhibition of Staphylococcus aureus SrtA delta N24 mutant expressed in Escherichia coli BL21 (DE3) using Abz-LPATG-Dnp substrate incubated for 20 mins by FRET-based assay", "how_it_was_run": "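His-tagged SrtAΔN24 (1 µM) was preincubated 20 min at rt with compound (0.2–100 µM) in 50 mM Tris-HCl pH 7.5, 150 mM NaCl, 5 mM CaCl2. Abz-LPATG-Dnp was added at 10 µM and fluorescence (ex 309 / em 420 nm) was read each minute for 20 min. IC50 came from a sigmoidal fit. Technical triplicates, three independent experiments.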"}, "[10]": {"target": "T1, Sortase A", "assay": "Inhibition of Staphylococcus aureus SrtA delta N24 mutant expressed in Escherichia coli BL21 (DE3) assessed as reduction in IsdA (64 to 323 residues) transpeptidation incubated for 20 mins by SDS-PAGE analysis", "how_it_was_run": "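His-tagged SrtAΔN24 (100 µg) was preincubated 20 min at rt with compound (1–25 µM) in 50 mM Tris-HCl pH 7.5, 150 mM NaCl, 5 mM CaCl2. IsdA64-323 (150 µg) and 3 mM Gly3 were then added for 1.5 hr at 37 °C. […] Three independent experiments.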"}, "[11]": {"tested_on": "Staphylococcus aureus", "assay": "Antibacterial activity against Staphylococcus aureus subsp. aureus str. Newman assessed as reduction in bacterial growth incubated for 24 hrs", "assay_type": "functional", "how_it_was_run": "as §1"}, "[12]": {"tested_on": "Sortase A (Staphylococcus aureus), Q9S446 [UNDEFINED MUTATION]", "assay": "Covalent binding affinity to Staphylococcus aureus SrtA delta N24 mutant assessed as induction of m/z shift incubated for 12 hrs by ESI-LC/MS analysis", "how_it_was_run": "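His-tagged SrtAΔN24 preincubated 12 hr with or without a 10-fold excess of compound. Diluted in 50% acetonitrile / 0.2% formic acid, run on a C8 column with a 10–90% acetonitrile gradient over 11 min, then ESI-TOF MS. MTSET served as the covalent reference.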"}, "[13]": {"tested_on": "Sortase A (Staphylococcus aureus), Q9S446 [UNDEFINED MUTATION]", "assay": "Reversible inhibition of Staphylococcus aureus SrtA delta N24 mutant expressed in Escherichia coli BL21 (DE3) assessed as reduction in IsdA (64 to 323 residues) transpeptidation incubated for 20 mins followed by 10 fold compound dilution by SDS-PAGE analysis"}, "[14]": {"tested_on": "Staphylococcus aureus", "assay": "Antibiofilm activity against Staphylococcus aureus subsp. aureus USA300 assessed as reduction in biofilm formation at 25 to 100 uM incubated for 18 hrs by Crystal violet staining assay", "assay_type": "functional, organism-based", "how_it_was_run": "as §2"}, "[15]": {"assay": "Cmax in mouse at 10 mg/kg, ip administered as single dose", "assay_type": "ADME, organism-based", "design": "dose 10 mg/kg, route intraperitoneal", "conditions": "in vivo"}, "[16]": {"tested_on": "Sortase A (Staphylococcus aureus), Q9S446 [UNDEFINED MUTATION]", "assay": "Inhibition of SrtA delta N24 mutant in Staphylococcus aureus subsp. aureus str. Newman reduction in abundance of anchored SpA at 50 to 200 uM by Western blot analysis", "how_it_was_run": "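Newman was diluted 1:1000 and grown at 37 °C with inhibitor to A600 3.0. Cells were PBS-washed and digested with lysozyme for 30 min at 37 °C. Protoplasts were removed and the supernatant (cell wall fraction) was separated by SDS-PAGE and immunoblotted for SpA, with ClpP as the loading control. Three independent experiments.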"}, "[17]": {"assay": "Solubility in PBS in presence of 1% DMSO by LC/MS analysis", "assay_type": "physicochemical", "conditions": "PBS with 1% DMSO"}, "[18]": {"tested_on": "Staphylococcus aureus", "assay": "Effect on cell growth of Staphylococcus aureus subsp. aureus USA300 at 150 ug/ml", "assay_type": "organism-based", "how_it_was_run": "as §1"}},
  "note": "Calls of active or inactive are those of the source. The calls are words filed in the database; no cut-off is given here.",
  "data": [
    {"smiles": "O=c1sn(-c2cccc3ccccc23)c(=O)n1Cc1ccccc1", "note": "[TIDEGLUSIB]", "values": [
      {"measurement": "inhibition", "setting": "[1]", "result": "Dose-dependent effect"},
      {"measurement": "Activity", "setting": "[2]", "result": "Active"},
      {"measurement": "inhibition", "setting": "[3]", "result": "Active"},
      {"measurement": "inhibition", "setting": "[4]", "result": "Active"},
      {"measurement": "TDI", "setting": "[5]", "result": "inactive"},
      {"measurement": "Activity", "setting": "[6]", "result": "inactive"},
      {"measurement": "survival at 40 mg/kg/day", "setting": "[7]", "result": 40, "unit": "%"},
      {"measurement": "Activity", "setting": "[8]", "result": "Active"},
      {"measurement": "IC50", "setting": "[9]", "result": 0.6, "unit": "µM"},
      {"measurement": "IC50", "setting": "[10]", "result": 5.9, "unit": "µM"},
      {"measurement": "MIC", "setting": "[11]", "result": "> 100", "unit": "µg/mL"},
      {"measurement": "Activity", "setting": "[12]", "result": "inactive"},
      {"measurement": "inhibition", "setting": "[13]", "result": "Active"},
      {"measurement": "Activity", "setting": "[14]", "result": "Active"},
      {"measurement": "Cmax", "setting": "[15]", "result": 137, "unit": "ng/mL"},
      {"measurement": "inhibition", "setting": "[16]", "result": "Active"},
      {"measurement": "solubility", "setting": "[17]", "result": 11, "unit": "µg/mL"},
      {"measurement": "Activity", "setting": "[18]", "result": "Non-Toxic"}
    ]}
  ]
}
